In ChEMBL document CHEMBL1144138, “Cytotoxic terpenoids from the Formosan soft coral Nephthea brassica” (1999):
In brackets after ≈: the same amount, converted by molar mass.

Key:
Type in all cases: functional
[1] = tested on: A549; experiment: Cytotoxicity against human A549 cells after 6 days by MTT assay; details: A549, 144 h, read-out: ED50 (the source's name)
Procedure, shortened: (§1)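 Cells were adapted to RPMI 1640 with 10% FCS and 1 mM […], then grown at 37 °C in 5% CO2. Seeding per well was 750 for A549, 750 for HT-29, 2000 for KB and 1500 for P-388. Three to eight concentrations spanning an 8- to 128-fold range were tested. After exposure, 1 mg/mL MTT was added for 4 h at 37 °C, formazan was dissolved in DMSO, and A540 was read. ED50 is the concentration giving 50% absorbance reduction versus untreated cells.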

[2] = tested on: HT-29; experiment: Cytotoxicity against human HT-29 cells after 6 days by MTT assay; details: HT-29, 144 h, read-out: ED50 (the source's name); procedure, shortened: as §1
[3] = tested on: KB; experiment: Cytotoxicity against human KB cells after 3 days by MTT assay; details: 72 h, read-out: ED50 (the source's name); procedure, shortened: as §1
[4] = tested on: P388; experiment: Cytotoxicity against mouse P388 cells after 3 days by MTT assay; details: P388, 72 h, read-out: ED50 (the source's name); procedure, shortened: as §1

| SMILES | EC50 [1] | EC50 [2] | EC50 [3] | EC50 [4] |
| --- | --- | --- | --- | --- |
| C=C[C@]1(C)CC[C@H](C(=C)C)C[C@@H]1C(=C)C | > 50 µg/mL | > 50 µg/mL | > 50 µg/mL | 0.92 µg/mL (≈ 4.5 µM) |
| C=C(C)C1CC[C@@]2(C)CCC[C@@](C)(OC(C)=O)[C@@H]2C1 (stereo partly specified) | 0.12 µg/mL (≈ 0.454 µM) | > 50 µg/mL | > 50 µg/mL | 2.44 µg/mL (≈ 9.23 µM) |
| C=C(C)C1CC[C@@]2(C)CCC[C@@](C)(O)[C@@H]2C1 (stereo partly specified) | > 50 µg/mL | > 50 µg/mL | > 50 µg/mL | 3.86 µg/mL (≈ 17.4 µM) |
| C/C1=C\CC/C(C)=C/[C@H](O)C(C(C)(C)O)CC/C(C)=C/CC1 (stereo partly specified) | 0.71 µg/mL (≈ 2.32 µM) | 1.02 µg/mL (≈ 3.33 µM) | 0.23 µg/mL (≈ 0.75 µM) | 1.8 µg/mL (≈ 5.87 µM) |
| CC(=O)OC(C)(C)C1CC/C(C)=C/CC/C(C)=C/CCC2=C[C@@H]1OC2=O (stereo partly specified) [BRASSICOLIDE ACETATE] | 3.03 µg/mL | 0.81 µg/mL | 0.72 µg/mL | 1.2 µg/mL |
| C/C1=C\CCC2=C[C@H](OC2=O)C(C(C)(C)O)CC/C(C)=C/CC1 (stereo partly specified) [BRASSICOLIDE] | > 50 µg/mL | 5.81 µg/mL (≈ 18.2 µM) | 2.4 µg/mL (≈ 7.54 µM) | 2.44 µg/mL (≈ 7.66 µM) |
| C=C(C)[C@H]1C/C=C(\C)CC/C=C(\C)CC/C=C(\C)CC1 [CEMBRENE_A] | 1.11 µg/mL (≈ 4.07 µM) | 3.42 µg/mL (≈ 12.6 µM) | 3.73 µg/mL (≈ 13.7 µM) | 1.1 µg/mL (≈ 4.04 µM) |
| C=C(C)[C@@H]1CC/C(C)=C/CC/C(C)=C/CC[C@]2(C)O[C@H]2C1 [EPOXYCEMBRENE A] | 3.61 µg/mL (≈ 12.5 µM) | 2.72 µg/mL (≈ 9.43 µM) | 3.41 µg/mL (≈ 11.8 µM) | 0.4 µg/mL (≈ 1.39 µM) |
| C/C1=C\CC/C(C)=C/CC(C(C)(C)O)CC/C(C)=C/CC1 (stereo unspecified) [NEPHTHENOL] | 2.72 µg/mL (≈ 9.36 µM) | 3.01 µg/mL (≈ 10.4 µM) | 1.81 µg/mL (≈ 6.23 µM) | 0.42 µg/mL (≈ 1.45 µM) |
